Data on 2 compounds can be found in ChEMBL document CHEMBL3407413, “Repositioning proton pump inhibitors as anticancer drugs by targeting the thioesterase domain of human fatty acid synthase” (J Med Chem, 2015).

Calls of active or inactive are those of the source. The rule behind the calls is not given here.

As a reminder, the IC50 is the midpoint of a concentration-inhibition curve. What is called Ki is the dissociation constant of the complex between target and ligand, obtained from inhibition or displacement.

In assay [1] the test system is BXPC-3. In words: Effect of survival of human BxPC3 cells at 3.75 uM by MTT assay. The format is functional, cell-based. Summed up:
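BxPC-3 pancreatic cancer cells given the supplement alone; growth read by MTT assay against a DMSO control; n = 3.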
In general terms: Tetrazolium assays rely on reduction of a dye to a coloured formazan, in cell work by metabolically active cells.

Assay [2] deals with BXPC-3. In words: Effect of FASN expression of human BxPC3 cells at 3.75 uM by Western blot analysis. In kind it is functional, cell-based. Summed up: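 BxPC-3 pancreatic cancer cells given the supplement; FASN protein read by Western blot, with actin as the loading control.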
Assay [3] deals with T1, Fatty acid synthase (Homo sapiens, UniProt P49327). In words: Inhibition of purified recombinant FASN TE activity (unknown origin) using 4-MUH as substrate preincubated for 30 mins before substrate addition measured after 1 hr by fluorescence assay.
T1 sequence (P49327 whole entry): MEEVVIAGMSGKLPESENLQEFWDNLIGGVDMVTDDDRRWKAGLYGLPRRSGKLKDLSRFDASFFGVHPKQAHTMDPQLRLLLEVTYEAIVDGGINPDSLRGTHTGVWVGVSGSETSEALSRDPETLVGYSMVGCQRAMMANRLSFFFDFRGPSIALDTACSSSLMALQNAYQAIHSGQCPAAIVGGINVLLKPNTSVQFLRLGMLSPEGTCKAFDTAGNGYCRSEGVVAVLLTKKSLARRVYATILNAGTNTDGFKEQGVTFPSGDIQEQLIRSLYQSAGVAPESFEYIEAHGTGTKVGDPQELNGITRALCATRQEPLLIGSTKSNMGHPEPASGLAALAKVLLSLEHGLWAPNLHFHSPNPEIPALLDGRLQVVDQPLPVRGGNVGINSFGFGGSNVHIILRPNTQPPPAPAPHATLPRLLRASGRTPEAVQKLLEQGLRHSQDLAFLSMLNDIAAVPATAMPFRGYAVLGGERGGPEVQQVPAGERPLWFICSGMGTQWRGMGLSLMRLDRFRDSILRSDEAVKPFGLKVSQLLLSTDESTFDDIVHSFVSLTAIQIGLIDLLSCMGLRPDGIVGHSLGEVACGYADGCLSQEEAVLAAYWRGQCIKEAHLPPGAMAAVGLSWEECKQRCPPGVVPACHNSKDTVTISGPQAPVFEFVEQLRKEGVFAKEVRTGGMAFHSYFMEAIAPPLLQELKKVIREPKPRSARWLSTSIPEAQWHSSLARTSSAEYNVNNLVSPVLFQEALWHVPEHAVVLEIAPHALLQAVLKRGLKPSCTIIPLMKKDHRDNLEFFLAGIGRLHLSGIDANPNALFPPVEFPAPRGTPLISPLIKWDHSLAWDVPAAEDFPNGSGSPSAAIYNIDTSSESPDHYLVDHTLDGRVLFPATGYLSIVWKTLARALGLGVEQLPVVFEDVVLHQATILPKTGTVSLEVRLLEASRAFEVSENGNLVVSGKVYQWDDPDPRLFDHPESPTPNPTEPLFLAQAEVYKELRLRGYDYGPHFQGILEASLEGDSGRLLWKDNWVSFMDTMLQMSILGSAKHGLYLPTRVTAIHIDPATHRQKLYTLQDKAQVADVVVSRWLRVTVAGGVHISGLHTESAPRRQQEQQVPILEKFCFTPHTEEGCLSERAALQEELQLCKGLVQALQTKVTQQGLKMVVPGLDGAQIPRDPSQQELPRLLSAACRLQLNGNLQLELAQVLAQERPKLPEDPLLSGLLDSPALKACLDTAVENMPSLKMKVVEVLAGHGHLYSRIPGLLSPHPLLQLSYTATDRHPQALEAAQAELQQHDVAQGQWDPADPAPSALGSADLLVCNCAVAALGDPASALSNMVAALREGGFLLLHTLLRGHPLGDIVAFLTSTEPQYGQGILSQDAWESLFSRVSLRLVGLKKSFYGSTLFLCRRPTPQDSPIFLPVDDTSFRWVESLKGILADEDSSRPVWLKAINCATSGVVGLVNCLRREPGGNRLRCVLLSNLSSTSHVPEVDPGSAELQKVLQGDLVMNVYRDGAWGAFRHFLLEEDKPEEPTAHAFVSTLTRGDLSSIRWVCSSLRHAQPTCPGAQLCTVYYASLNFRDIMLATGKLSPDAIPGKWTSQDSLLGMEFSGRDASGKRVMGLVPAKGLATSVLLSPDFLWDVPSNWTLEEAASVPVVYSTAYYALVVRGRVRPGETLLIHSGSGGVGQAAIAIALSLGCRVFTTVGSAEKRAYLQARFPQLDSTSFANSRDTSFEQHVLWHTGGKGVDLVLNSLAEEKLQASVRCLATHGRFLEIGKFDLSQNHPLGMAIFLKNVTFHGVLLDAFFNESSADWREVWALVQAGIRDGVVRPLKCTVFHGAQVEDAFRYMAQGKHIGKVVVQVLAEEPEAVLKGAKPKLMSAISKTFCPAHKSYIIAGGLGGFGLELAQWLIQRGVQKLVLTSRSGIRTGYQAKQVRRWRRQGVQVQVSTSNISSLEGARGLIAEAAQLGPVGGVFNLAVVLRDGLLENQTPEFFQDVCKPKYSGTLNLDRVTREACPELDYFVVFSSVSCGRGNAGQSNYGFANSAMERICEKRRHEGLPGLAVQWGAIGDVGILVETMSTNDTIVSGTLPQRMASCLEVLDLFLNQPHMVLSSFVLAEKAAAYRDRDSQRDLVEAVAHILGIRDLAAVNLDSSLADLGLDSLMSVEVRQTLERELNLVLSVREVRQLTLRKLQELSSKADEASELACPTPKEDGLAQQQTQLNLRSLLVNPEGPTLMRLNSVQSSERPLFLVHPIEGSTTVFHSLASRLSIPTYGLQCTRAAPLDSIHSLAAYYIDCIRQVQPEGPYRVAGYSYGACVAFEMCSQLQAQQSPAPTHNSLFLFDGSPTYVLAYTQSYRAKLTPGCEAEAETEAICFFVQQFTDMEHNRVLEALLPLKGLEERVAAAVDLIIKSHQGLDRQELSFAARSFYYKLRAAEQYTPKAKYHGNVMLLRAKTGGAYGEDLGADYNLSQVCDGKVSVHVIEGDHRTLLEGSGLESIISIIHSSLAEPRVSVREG
In assay [4] the target is T1, Fatty acid synthase.
The test system of assay [5] is BXPC-3. In words: Effect on pH homeostasis in human BxPC3 cells assessed as change in intracellular pH at 12.5 to 100 uM after 72 hrs by pHrodo red dye-based fluorescence assay. The format is functional, cell-based. The essentials:
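Loaded with pHrodo red intracellular pH dye and fluorescence read in-well. Fluorescence converted to pH using a calibration kit standard curve (fluorescence vs pH). Three independent experiments.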

For assay [6], the system named is PANC-1. In words: Effect on FASN expression in human PANC1 cells at 12.5 to 200 uM after 30 mins by Western blot analysis. In kind it is functional, cell-based. (In general: Immunoblotting shows a protein as a band on a membrane.)
Assay [7] has as its system BXPC-3. In words: Induction of apoptosis in human BxPC3 cells assessed as PARP1 cleavage after 24 hrs by Western blot analysis. In kind it is functional, cell-based. Summed up:
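Harvested and analysed by Western blot with an antibody specific to cleaved PARP-1; actin as loading control.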

Assay [8] has as its target T1, Fatty acid synthase. This is another data set of the same source.
Assay [9] concerns BXPC-3. In words: Cytotoxicity against human BxPC3 cells by MTT assay in presence of 3.75 uM palmitate. The format is functional, cell-based.
Assay [10] has as its system BXPC-3. In words: Induction of apoptosis in human BxPC3 cells in presence of 3.75 uM palmitate. In kind it is functional, cell-based.
Assay [11] has as its system BXPC-3. In words: Effect on pH homeostasis in human BxPC3 cells assessed as change in extracellular pH at 100 uM after 72 hrs by pH metry. The format is functional, cell-based. The essentials: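 Culture medium was collected, cleared of cell debris by centrifugation, and measured with a pH meter.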
The test system of assay [12] is PANC-1. In words: Inhibition of survival of human PANC1 cells after 10 to 14 days by crystal violet staining-based colony formation assay. The format is functional, cell-based. The essentials:
(§1)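 Cells seeded at 100/well (PANC-1, including stable vector- or wild-type FASN-transfected lines) or 200/well (BxPC-3) and grown 24 h. Then cultured continuously with PPIs or DMSO vehicle for 10–14 days, stained with crystal violet and colonies counted manually. Three independent experiments.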

For assay [13], the system named is PANC-1. In words: Inhibition of survival of vector-transfected human PANC1 cells after 10 to 14 days by crystal violet staining-based colony formation assay. The format is functional, cell-based. The essentials: as §1
Assay [14] has as its system PANC-1. In words: Induction of apoptosis in human PANC1 cells assessed as cytoplasmic histone-associated DNA fragments after 72 hrs by ELISA method. In kind it is functional, cell-based. A general note: An ELISA detects its analyte on a solid surface through an enzyme-linked reagent.
Assay [15] deals with PANC-1. In words: Inhibition of survival of wild-type FASN overexpressing human PANC1 cells after 10 to 14 days by crystal violet staining-based colony formation assay. In kind it is functional, cell-based. The essentials:
as §1

In the case of `CCCCCCCCCCCCCCCC(=O)O`, the result with BXPC-3 [1] and in the assay with BXPC-3 [2] was inactive.

As to `Cc1c(OCC(F)(F)F)ccnc1C[S+]([O-])c1nc2ccccc2[nH]1` (stereo unspecified) [LANSOPRAZOLE], the IC50 is 46.7 µM at Fatty acid synthase [3], 124 µM at Fatty acid synthase [4] and 93 µM on Fatty acid synthase [8]. The Ki on Fatty acid synthase [3] was 5.3 µM. The outcome in the assay with BXPC-3 [5], with PANC-1 [6], with BXPC-3 [9], in the assay with BXPC-3 [10] and with BXPC-3 [11] was inactive. Besides, the Activity entry with BXPC-3 [7] and in the assay on PANC-1 [14] was “Dose-dependent effect” throughout. Besides, in the assay with PANC-1 [12], the inhibition entry was “Dose-dependent effect”. Moreover, in the assay with PANC-1 [13], the inhibition result was “inactive”. Also, the inhibition result with PANC-1 [15] is “Active”.
